Assay outcomes (PubChem BioAssay)
In the library only some 3.5% were active in any assay of this set; here they are far more common.
MrgX1 allo act = positive allosteric modulators of MrgX1, primary screen, HEK293 cells, Fluo-4 calcium flux; 310,000 compounds, 0.63% hits; FDSS; stronger effect = higher value; AID 588675, 2011; B-score at 10 µM; Mas-related G-protein coupled receptor member X1 (Homo sapiens), Q96LB2;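 active means plate-corrected calcium response at least 3 library SD above typical, normal starting fluorescence, not activating the receptor alone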;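 further: compound read alongside a low EC10 to EC30 dose of BAM8-22 agonist; peak minus trough fluorescence over baseline measured at the second addition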
Target sequence (Q96LB2 whole entry, looked up): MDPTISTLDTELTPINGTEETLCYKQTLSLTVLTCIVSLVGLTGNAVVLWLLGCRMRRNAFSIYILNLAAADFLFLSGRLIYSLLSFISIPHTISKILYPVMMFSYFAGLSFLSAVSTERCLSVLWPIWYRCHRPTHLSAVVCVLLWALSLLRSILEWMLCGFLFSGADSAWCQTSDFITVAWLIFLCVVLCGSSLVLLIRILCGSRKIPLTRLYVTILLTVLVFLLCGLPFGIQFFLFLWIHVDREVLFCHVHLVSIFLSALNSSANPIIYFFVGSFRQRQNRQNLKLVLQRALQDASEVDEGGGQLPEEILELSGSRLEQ
RGS4 inh = RGS4 inhibitors, primary screen, cell-based, HEK293 M3R inducible RGS4, calcium flux; Regulator of G-protein signaling 4 (Homo sapiens), P49798; 310,000 compounds, 0.45% hits; Fluo-4 calcium flux; stronger effect = higher value; triggered by carbachol at its EC20; B-score at 10 µM;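 active means B-score, a plate-corrected calcium signal, over three deviations above library mean, with baseline fluorescence within five deviations of library mean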;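 further: RGS4 expression induced by doxycycline in cells with stable M3 receptor; B-score is computed from the integrated fluorescence ratio over baseline after carbachol; higher B-score means a larger calcium signal and so more RGS4 inhibition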
MrgX1 ag = agonists of human MrgX1 receptor, primary screen, HEK293 cells, Fluo-4 calcium flux; Mas-related G-protein coupled receptor member X1 (Homo sapiens), Q96LB2; Fluo-4 calcium fluorescence, agonist mode; stronger effect = higher value; B-score at 10 µM; 310,000 compounds, 0.44% hits; AID 588627, 2011;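 active means calcium response B-score plate-corrected fluorescence ratio at least 3 library SD, with starting fluorescence B-score inside 5 SD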
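Test system: Stable human MrgX1 HEK293 cell line | Schedule: Overnight plating before 1 h dye loading | Read-out basis: Baseline-normalised fluorescence change ratio, B-scored | Detection: Kinetic calcium dye fluorescence, Fluo-4 NW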
RGS4 pot = RGS4 potentiators or activators, primary screen, cell-based, HEK293 M3R inducible RGS4, calcium flux | AID 463111, 2010 | 310,000 compounds, 0.92% hits | B-score at 10 µM | carbachol calcium flux Fluo4; stronger effect = lower value;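 active means B-score of the integrated calcium signal more than 4 SD below the library mean, with starting fluorescence not abnormally high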;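 further: negative B-score means reduced calcium response which marks RGS4 activation or potentiation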
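Material: Inducible-RGS4 HEK293 cells carrying M3 receptor; also added: carbachol at ECmax as muscarinic agonist stimulus; incubation: compound preincubation 20 min at room temperature before agonist; signal: Fluo4-AM (2 µM) calcium-flux fluorescence, kinetic read; measure: integrated calcium ratio converted to B score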
MrgX1 antagonist = antagonists of human MrgX1 receptor, primary screen, HEK293 cells, Fluo-4 calcium flux | BAM8-22 antagonism; stronger effect = lower value | AID 588676, 2011 | B-score at 10 µM | 310,000 compounds, 1.3% hits | Mas-related G-protein coupled receptor member X1 (Homo sapiens), Q96LB2;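 active means calcium-response B-score plate-corrected more than 3 library SD below zero, starting fluorescence within 5 deviations, no agonist response on first addition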;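 further: peak minus trough fluorescence over baseline after final BAM8-22 challenge near maximal dose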
RGS4 activ val = reduced carbachol calcium response, RGS4-induced M3R cells, confirmation, RGS4 activator project, cell-based, HEK293 M3R/RGS4 inducible, calcium flux, duplicate; shares compounds with RGS4 pot; carbachol calcium flux Fluo4; inhibition, % at 10 µM; 1,100 compounds, 89% hits; AID 602282, 2012;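 active means inhibition above 3 SD of the buffer control wells, cut at about 41% in these data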;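 further: signal is the integrated peak-minus-minimum Fluo4 fluorescence over baseline ratio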
M3R Ca counter = counter-screen for RGS4 activators: effect in non-induced cells; shares compounds with RGS4 pot; HEK293 M3R non-induced RGS4, Fluo4 calcium flux; after carbachol challenge at its EC90; inhibition, % at 10 µM; 1,100 compounds, 82% hits; AID 602283;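 active means inhibition exceeding 3 SD of buffer-only control wells, cut at about 26% in these data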;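 further: percent drop in integrated peak-minus-baseline over baseline Fluo4 ratio after carbachol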
Of the large screens only hits and unclear results are named; the others gave an inactive call (follow-up assays come after a bar, where shown).

CSCCC(NC(=O)c1ccccc1Br)C(=O)N1CCCCCCC1 (stereo not given)	none
CCC(C(=O)NC1CCCCC1)N(Cc1cccs1)C(=O)CCC(=O)Nc1cc(C)on1 (stereo not given)	none
CN(C)CCCNC(=O)N1c2ccccc2Sc2ccccc21	RGS4 pot -11 | RGS4 activ val 92 | M3R Ca counter 91
S=c1[nH]nc(-c2ccc(Cl)cc2Cl)n1Cc1ccccc1	RGS4 pot -7.8 | RGS4 activ val 91 | M3R Ca counter 58
O=C(c1ccc2c(=O)n3c(nc2c1)CCCCC3)N1CCN(c2cccc(Cl)c2)CC1	none
Cc1cc(O)cc(O)c1C=NCc1ccco1	none
O=C(NNS(=O)(=O)c1ccc([N+](=O)[O-])cc1)C(=O)Nc1cccc(C(=O)O)c1	none
O=C(Nc1c(F)cccc1F)c1cnc(N2CCN(c3ccccn3)CC2)c2ccccc12	none
CN(C)CC[C@@H](c1ccc(Cl)cc1)c1ccccn1	RGS4 pot -13 | RGS4 activ val 57 | M3R Ca counter inactive
O=C1CCSc2ccc(Cl)cc2N1Cc1ccc(Cl)cc1	RGS4 pot -10 | RGS4 activ val 90 | M3R Ca counter 86
CSc1nsc(SCC(=O)Nc2ccccc2F)n1	none
CCN(CC)CCCOC(=O)C(c1ccccc1)c1ccccc1	RGS4 pot -10, MrgX1 antagonist -6.2 | RGS4 activ val 94 | M3R Ca counter 94
Cc1ccccc1C(=O)OC1CCN(C)CC1	none
CCOC(=O)c1sc(Nc2nc3c(OC)cccc3s2)nc1C	RGS4 pot -7.8 | RGS4 activ val 93 | M3R Ca counter 79
Cc1ccc(NC(=O)CCSc2nnc(C)o2)cc1	none
CN(C)C(C)(C)C#CCC(c1ccccc1)c1ccccc1	RGS4 pot -8.2 | RGS4 activ val 90 | M3R Ca counter 59
Cc1cccc(-c2cc(C(=O)Nc3cccnc3)c3ccccc3n2)c1	RGS4 pot -9.5 | RGS4 activ val 56 | M3R Ca counter inactive
CC(CC(=O)Nc1nc2ccccc2[nH]1)n1ccnc1 (stereo not given)	none
CN1CCCC(CC2Oc3ccccc3Sc3ccccc32)C1 (stereo not given)	RGS4 pot -9.1 | RGS4 activ val 93 | M3R Ca counter 92
